From ChEMBL document CHEMBL1139618, “The synthesis of substituted bipiperidine amide compounds as CCR3 ligands: antagonists versus agonists” (Bioorg Med Chem Lett, 2005) come the findings set out here.

One may read the Ki as a measure of affinity in units of concentration, obtained from inhibition or displacement. Broadly, the Emax is the size of the effect at its maximum, as opposed to the concentration needed. One may read the IC50 as the point on the concentration scale where inhibition reaches its midpoint. For orientation: AUC means the area under the concentration-time curve, a measure of exposure. Higher therefore signals more exposure. Broadly, the inhibition is the percentage by which the read-out fell short of the control.

Where “and” joins values, the source holds several entries; their conditions need not be identical. Equal entries are not always repeated.

In series [1] the target is T1, C-C chemokine receptor type 3 (Homo sapiens, UniProt P51677).
T1 sequence (P51677 whole entry): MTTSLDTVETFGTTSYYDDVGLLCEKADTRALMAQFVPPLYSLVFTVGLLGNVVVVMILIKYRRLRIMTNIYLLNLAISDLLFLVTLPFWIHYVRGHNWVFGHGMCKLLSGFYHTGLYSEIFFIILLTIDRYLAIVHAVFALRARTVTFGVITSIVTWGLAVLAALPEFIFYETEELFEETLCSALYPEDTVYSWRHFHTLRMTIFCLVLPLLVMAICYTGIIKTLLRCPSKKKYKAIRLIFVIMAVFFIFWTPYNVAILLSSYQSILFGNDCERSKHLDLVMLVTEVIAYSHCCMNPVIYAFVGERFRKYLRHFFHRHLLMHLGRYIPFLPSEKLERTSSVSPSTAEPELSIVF
Kind of series: (§1) In vitro binding activity against C-C chemokine receptor type 3 using [35S]GTP-gamma-S, as radioligand. The class given is functional. For orientation: Binding of GTPγS marks nucleotide exchange on a G protein.

Series [2] deals with T2, C-C chemokine receptor type 3 (Homo sapiens) (UniProt P51677).
T2 sequence (whole entry): T1 sequence (P51677 whole entry)
Put plainly: In vitro percent increase over basal binding of [35S]-GTP-gamma S against C-C chemokine receptor type 3 at 10 uM. The class given is functional. The method, boiled down: (§2)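 [³⁵S]GTPγS binding to CCR3 receptor-membrane preparations in excess GDP, testing for agonism. E_max % is the percent rise over basal [³⁵S]GTPγS binding at 10 μM compound, expressed as a percent of the maximal response to 100 nM eotaxin.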

Series [3] deals with T2, C-C chemokine receptor type 3 (Homo sapiens). Kind of series: In vitro percent increase over basal binding of [35S]-GTP-gamma S against C-C chemokine receptor type 3. The class given is functional. The method in brief:
as §2

A short description of series [4]: Inhibitory concentration against CREM 3 cell line using calcium flux assay at 37 C at 7.4 pH with compound dissolved in DMSO. The class given is functional, cell-based. The settings on record: CREM3. The method, boiled down:
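CREM3 cells (rat Y3 line transfected with human CCR3) were used at 37 °C. Compounds were dissolved in DMSO and diluted in pH 7.4 HBSS containing HEPES, BSA and probenecid.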

Series [5] in a line: In vivo Area under curve in rat at 3 mg/kg after IV administration. The class given is ADME, organism-based. Details: dose 3 mg/kg, route intravenous.
Series [6] concerns the target T2, C-C chemokine receptor type 3 (Homo sapiens). Put plainly: In vitro binding activity against C-C chemokine receptor type 3 using [35S]GTP-gamma-S, as radioligand at 1 uM. It counts as functional.
Series [7] has the same target. Put plainly: In vitro percent inhibition against C-C chemokine receptor type 3 using [35S]GTP-gamma-S, as radioligand at 1 uM. It counts as functional.
Series [8] shares this target. Put plainly: In vitro percent inhibition against C-C chemokine receptor type 3 using [35S]GTP-gamma-S, as radioligand; at 1 uM. It counts as functional.
Series [9] has the same target. The description is as §1. It counts as functional. The settings on record: concentration not given here.

In turn, `O=C(NCC1CCCN(C2CCN(Cc3cc(Cl)ccc3Cl)CC2)C1)c1ccc2ncccc2c1` (stereo not drawn) gave a Ki in series [1] of 391 nM. In [2], the Emax came out at 45%.
With `O=C(NCC1CCCN(C2CCN(Cc3ccc(Cl)c(Cl)c3)CC2)C1)c1cccc2ccccc12` (stereo not drawn), the Ki in [1] amounted to 58 nM.
The same measure, in the same setting: for `O=C(NCC1CCCN(C2CCN(Cc3ccc(Cl)c(Cl)c3)CC2)C1)c1ccc2ccccc2c1` (stereo not drawn) the value was 48 nM; for `O=C(NCC1CCCN(C2CCN(Cc3ccc(Cl)c(Cl)c3)CC2)C1)c1nccc2ccccc12` (stereo not drawn), 34 nM.
Consider `CC1CN(Cc2ccc(Cl)c(Cl)c2)CCC1N1CCCC(CNC(=O)c2ccc3ncccc3c2)C1` (stereo not drawn), for which the Emax in series [3] is 96%. For the same compound, the Ki in [1] came to 7.3 nM.
Consider `O=C(NCC1CCCN(C2CCN(Cc3ccc(Cl)c(Cl)c3)CC2)C1)c1ccc2ncccc2c1` (stereo not drawn), for which the half-maximal inhibitory concentration (IC50) in series [4] stood at 215 nM. Moreover, in [5], the AUC is 264 ng·h/mL. For the same compound, the inhibition constant Ki in series [1] came out at 23 nM. Also, the Emax in series [2] is -7%.
`O=C(NCC1CCCN(C2CCN(C(=O)Cc3ccc(Cl)c(Cl)c3)CC2)C1)c1ccc2ncccc2c1` (stereo not drawn): in [1], the Ki is 767 nM.
Same read-out and setting: next, `O=C(NCC1CCCN(C2CCN(Cc3ccc(Cl)c(Cl)c3)CC2)C1)c1cnnc2ccccc12` (stereo not drawn): 99 nM; `CC(=O)NCC1CCCN(C2CCN(Cc3ccc(Cl)c(Cl)c3)CC2)C1` (stereo not drawn): 533 nM.
With `CC(c1ccc(Cl)c(Cl)c1)N1CCC(N2CCCC(CNC(=O)c3ccc4ncccc4c3)C2)CC1` (stereo not drawn), the affinity in series [1] corresponds to a Ki of 74 nM. Moreover, the Emax in series [2] was -12%.
In series [1], `COc1ccccc1C(=O)NCC1CCCN(C2CCN(Cc3ccc(Cl)c(Cl)c3)CC2)C1` (stereo not drawn) had a Ki of 92 nM.
`O=C(NCC1CCCN(C2CCN(Cc3cc(Cl)cc(Cl)c3)CC2)C1)c1ccc2ncccc2c1` (stereo not drawn) yielded a Ki in [1] of 398 nM. In series [2], the Emax is 45%.
As for `O=C(NCC1CCCN(C2CCN(Cc3ccccc3Cl)CC2)C1)c1ccc2ncccc2c1` (stereo not drawn), in series [6], the inhibition was determined as 36%.
In turn, `O=C(NCC1CCCN(C2CCN(CC3CCCCC3)CC2)C1)c1ccc2ncccc2c1` (stereo not drawn) yielded an inhibition in series [7] of 17%.
`O=C(NCC1CCCN(C2CCN(Cc3ccc(Cl)c(Cl)c3)CC2)C1)c1ccnc2ccccc12` (stereo not drawn) returned a Ki in series [1] of 80 nM.
Same read-out and setting: for `Cc1ccccc1CC(=O)NCC1CCCN(C2CCN(Cc3ccc(Cl)c(Cl)c3)CC2)C1` (stereo not drawn) the value was 86 nM.
On the same count and under the same terms, for `Cc1ccccc1C(=O)NCC1CCCN(C2CCN(Cc3ccc(Cl)c(Cl)c3)CC2)C1` (stereo not drawn) the value was 60 nM.
Turning to `O=C(NCC1CCCN(C2CCN(C(=O)c3ccc(Cl)c(Cl)c3)CC2)C1)c1ccc2ncccc2c1` (stereo not drawn), the inhibition in [8] was found to be 20%.
In series [1], `O=C(NCC1CCCN(C2CCN(Cc3ccc(Cl)cc3)CC2)C1)c1ccc2ncccc2c1` (stereo not drawn) returned a Ki of 95 nM. Further, in [2], the Emax was -8%.
On to `O=C(NCC1CCCN(C2CCN(Cc3ccc(Cl)c(Cl)c3)CC2)C1)c1ccccc1Cl` (stereo not drawn), for which, in series [9], the inhibition came out at 27%.
In [7], `O=C(Nc1ccc(Cl)c(Cl)c1)NN1CCC(N2CCCC(CNC(=O)c3ccc4ncccc4c3)C2)CC1` (stereo not drawn) registered an inhibition of 6%.
Compound `O=C(NCC1CCCN(C2CCN(Cc3ccc(Cl)c(Cl)c3)CC2)C1)c1cccc2[nH]ccc12` (stereo not drawn) came in with an inhibition constant (Ki) in series [1] of 36 nM.
Still for that read-out and setting: for `O=C(NCC1CCCN(C2CCN(Cc3ccc(Cl)c(Cl)c3)CC2)C1)c1ccc2[nH]ccc2c1` (stereo not drawn) the value was 29 nM; for `O=C(NCC1CCCN(C2CCN(Cc3ccc(Cl)c(Cl)c3)CC2)C1)c1ccc2nc[nH]c2c1` (stereo not drawn), 47 nM.
In the case of `CC1(N2CCCC(CNC(=O)c3ccc4ncccc4c3)C2)CCN(Cc2ccc(Cl)c(Cl)c2)CC1` (stereo not drawn), the Emax in series [3] came out at 8%. In series [1], this compound registered a Ki of 50 nM.
`O=C(NCC1CCCN(C2CCN(CCc3ccc(Cl)c(Cl)c3)CC2)C1)c1ccc2ncccc2c1` (stereo not drawn) yielded a Ki in [1] of 180 nM. Further, in [2], the Emax is 2%.
In the case of `O=C(NCC1CCCN(C2CCN(Cc3ccc(Cl)c(Cl)c3)CC2)C1)c1cccc2cccnc12` (stereo not drawn), the Ki in series [1] was 30 nM and 36 nM.
Regarding `O=C(NCC1CCCN(C2CCN(Cc3ccc(Cl)c(Cl)c3)CC2)C1)C1CCCCC1` (stereo not drawn), the inhibitory constant (Ki) in series [1] is 107 nM.
